From PubChem
ANO1 activ = mouse TMEM16A channel activation, primary screen; B-score at 10 µM; Q8BHY3; AID 623877; HEK293 TMEM16A/YFP-H148Q/I152L, iodide quench fluorescence; active compounds read low; 0.3% of 340,000 active;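 active = fluorescence-ratio B-score plate-corrected deviation score at least 3 library SD below zero, with starting fluorescence score within 5 deviations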;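 note: channel opened by trigger with iodide after compound preincubation; score built on the fluorescence ratio of max minus min over baseline; more negative score means more quench and so TMEM16A activation or potentiation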
TMEM16A inh = blocks the mouse calcium-activated chloride channel TMEM16A. Q8BHY3. HEK293 TMEM16A/YFP iodide influx fluorescence, ionomycin. normalized B-score (activity score, 25-100; higher = stronger inhibition) at 10 µM. 1.2% of 310,000 active. AID 588511;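 active = ratio plate-corrected score three or more library SD toward inhibition, starting fluorescence score within five deviations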;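 note: score derived from kinetic fluorescence span divided by baseline fluorescence per well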
DNA FID counter = counter-screen for HCV NS3 helicase inhibitors: DNA intercalator displacement; DNA fluorescent intercalator displacement, fluorescence; inhibition, % at 7.9 µM; 0.17% of 290,000 active; AID 1845; in the data active = inhibition above about 37%;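 note: 0% = vehicle and 100% = reference compound; higher means more ethidium bromide displaced from hairpin DNA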
Apaf-1 inh = blocks human Apaf-1 apoptosome activity; O14727; reconstituted apoptosome caspase-3 activity, DEVD-Rh110 fluorescence; inhibition, % at 20 µM; 0.71% of 330,000 active; AID 489030; active = inhibition of at least 40% at 20 µM;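 note: plate controls were DMSO wells for no effect and DEVD-CHO caspase inhibitor wells for full effect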
Target sequence (O14727 whole entry, looked up): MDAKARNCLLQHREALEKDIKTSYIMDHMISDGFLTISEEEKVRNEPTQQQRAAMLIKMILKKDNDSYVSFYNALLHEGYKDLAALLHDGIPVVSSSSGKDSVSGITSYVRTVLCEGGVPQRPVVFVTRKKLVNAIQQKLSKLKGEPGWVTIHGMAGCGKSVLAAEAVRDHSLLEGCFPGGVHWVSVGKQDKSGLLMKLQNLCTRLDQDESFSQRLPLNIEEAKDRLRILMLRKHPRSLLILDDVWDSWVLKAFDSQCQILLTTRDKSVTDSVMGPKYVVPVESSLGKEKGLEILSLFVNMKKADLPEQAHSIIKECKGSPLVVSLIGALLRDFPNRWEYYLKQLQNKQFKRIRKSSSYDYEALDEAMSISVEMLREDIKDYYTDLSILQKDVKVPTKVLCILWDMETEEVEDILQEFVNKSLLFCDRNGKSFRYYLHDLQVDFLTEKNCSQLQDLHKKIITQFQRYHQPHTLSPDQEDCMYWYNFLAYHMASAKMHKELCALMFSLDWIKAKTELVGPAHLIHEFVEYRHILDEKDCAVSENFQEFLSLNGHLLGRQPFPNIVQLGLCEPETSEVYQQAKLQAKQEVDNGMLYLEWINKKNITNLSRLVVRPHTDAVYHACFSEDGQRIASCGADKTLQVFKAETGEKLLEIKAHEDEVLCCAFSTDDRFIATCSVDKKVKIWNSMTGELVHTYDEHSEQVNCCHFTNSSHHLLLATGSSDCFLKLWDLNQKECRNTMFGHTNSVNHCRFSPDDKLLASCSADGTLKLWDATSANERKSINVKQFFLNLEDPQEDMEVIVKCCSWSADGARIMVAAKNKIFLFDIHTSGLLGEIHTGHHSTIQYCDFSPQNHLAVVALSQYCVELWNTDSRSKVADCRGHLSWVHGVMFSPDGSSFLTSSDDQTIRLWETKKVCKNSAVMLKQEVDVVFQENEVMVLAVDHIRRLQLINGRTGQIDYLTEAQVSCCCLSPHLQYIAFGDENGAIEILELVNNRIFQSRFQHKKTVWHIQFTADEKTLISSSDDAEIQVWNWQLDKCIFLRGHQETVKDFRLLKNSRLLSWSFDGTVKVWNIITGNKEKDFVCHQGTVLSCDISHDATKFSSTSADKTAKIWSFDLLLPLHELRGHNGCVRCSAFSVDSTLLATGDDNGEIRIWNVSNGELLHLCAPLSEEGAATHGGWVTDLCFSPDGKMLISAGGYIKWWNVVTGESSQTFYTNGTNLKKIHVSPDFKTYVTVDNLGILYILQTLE
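System – cell-free apoptosome with Apaf-1, procaspase-3 and caspase-9 · Buffer or medium – pH 7.5 Hepes buffer with CHAPS, BSA, DTT · Also added – cytochrome c with DEVD-Rh110 · Times – 30 min compound preincubation, 50 min activation, room temperature · Technique – Rh110 fluorescence intensity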
UBC13 inh = inhibitors of human UBC13 polyubiquitin chain formation; P61088; TR-FRET; inhibition, % at 20 µM; 0.47% of 330,000 active; in the data active = inhibition above about 45%, passing the limit was not always enough; inconclusive = no clear call, values can overlap the other calls
Casp3 counter = inhibits human caspase-3 in UBC13 counter-screen; 4% of 1,400 active; shares compounds with UBC13 inh; inhibition, % at 20 µM; AID 488856; Recombinant caspase-3, Caspase-Glo 3/7 luminescence, 60 min;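 active = mean inhibition across replicates above about 26%, limit read from the data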;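 note: plate controls were DMSO with caspase-3 for no effect and DMSO wells lacking enzyme for full effect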
UBC13 confirm = human UBC13 polyubiquitin inhibition, confirmed; shares compounds with UBC13 inh; UBC13 polyubiquitination, TR-FRET, biochemical; inhibition, % at 10 µM; 68% of 1,400 active; AID 488859; in the data active = inhibition above about 45%; inconclusive = no clear call, values can overlap the other calls
* hit, by the source's call; i = inactive; ? = inconclusive; nt = not tested or not shown. Hits are enriched below; roughly 2.4% of the tested compounds scored in any of these assays.

SMILES	ANO1 activ	TMEM16A inh	DNA FID counter	Apaf-1 inh	UBC13 inh	Casp3 counter	UBC13 confirm
Cc1oc2cc3oc(=O)c(CCC(=O)N4C[C@H]5C[C@@H](C4)c4cccc(=O)n4C5)c(C)c3cc2c1C	i	i	-47	7	1	nt	nt
COc1ccccc1OCC(=O)NNC(=O)CCCC(=O)NNC(=O)COc1ccccc1OC	i	i	-18	6	-11	nt	nt
Cn1c2ccccc2c(=O)c2ccc(NCCc3cccs3)cc21	i	nt	nt	30	45*	88*	?
CCOC(=O)C1=C(CN2CCOCC2)NC(=O)NC1c1cc(C)ccc1C (configuration not stated)	i	i	-23	-16	1	nt	nt
C#CCOCCOCCOCCNc1nc(N2CCN(C(=O)[C@H](CCC(=O)O)n3cc(C(N)[C@H](C)CC)nn3)CC2)nc(N2CCN(C(=O)[C@H](CCC(=O)O)n3cc(C(N)[C@H](C)CC)nn3)CC2)n1 (some centres not stated)	i	i	-37	2	-6	nt	nt
CCOc1cc(C2C(C#N)=C(N)Oc3n[nH]c(-c4ccccc4)c32)ccc1O (configuration not stated)	i	i	-4	12	83*	3	100*
Cc1cc(Sc2nnc(N)s2)c2ccccc2n1	i	i	0	-4	44	nt	nt
O=S1(=O)CC(O)C(N=Nc2c(O)n(Cc3ccccc3)c3ccccc23)C1 (configuration not stated)	i	i	-23	-10	56*	3	44
CC1CC(C)CN(C(=O)CNS(=O)(=O)c2ccc(Br)s2)C1 (configuration not stated)	i	i	-20	-9	-3	nt	nt
COc1ccc2sc(N(CCCN(C)C)C(=O)c3ccc(S(=O)(=O)N4CCc5ccccc5C4)cc3)nc2c1	i	i	nt	37	75*	0	110*
COc1ccc(C)cc1NC(=O)c1cc(S(=O)(=O)N2CCCCC2)ccc1N1CCOCC1	i	nt	nt	8	65*	-3	51*
O=C(CSc1nc2ccsc2c(=O)n1Cc1ccc(C(=O)O)cc1)NCC1CCCO1 (configuration not stated)	i	i	-14	4	69*	-4	77*
O=C(OCc1nc2scc(-c3ccccc3)c2c(=O)[nH]1)c1cc([N+](=O)[O-])ccc1Cl	i	i	-3	22	46*	2	-3
Cc1cccc(C)c1OCc1nnc(SCC(=O)NCCc2ccccc2)o1	i	i	-38	7	92*	-5	3
COc1ccc(N(C(=O)c2snc(C(N)=O)c2N)C(C(=O)NC2CCCCC2)c2ccc(C)o2)cc1 (configuration not stated)	i	i	-31	18	60*	3	55*
Cc1cc(-n2cnc(-c3cn[nH]c3C)n2)no1	i	i	-3	0	2	nt	nt
CCOC(=O)c1cnc2ccc(C(=O)OC)cc2c1Nc1ccc2c(c1)OCCO2	i	i	1	20	-7	nt	nt
CC(C)(C)c1cc(-c2nc(N)nc(N)n2)c(O)c(C(C)(C)C)c1	i	i	nt	22	51*	-2	18
CCCCC(=O)Nc1ccc2c3c(cccc13)C(=O)N2CC	i	i	-10	-7	60*	2	66*
COc1ccc(NCc2cccnc2)cc1	i	i	3	-3	-12	nt	nt
C#CCN1C=C(C(=O)OCC)C(C)NS1(=O)=O (configuration not stated)	i	nt	nt	5	nt	nt	nt
COc1ccccc1-n1c(SCc2cc(=O)oc3cc(O)ccc23)nc2ccccc2c1=O	i	i	-21	-11	9	nt	nt
O=[N+]([O-])c1cc(S(=O)(=O)C(F)(F)F)ccc1Sc1nc2ccccc2[nH]1	i	i	11	-3	-19	nt	nt
CCOC(=O)C1=C(C)N=c2s/c(=C\c3ccc(OCC(=O)O)cc3)c(=O)n2C1c1ccccc1OC (configuration not stated)	i	i	20	8	-22	nt	nt
C#CCOCCOCCOCCNc1nc(N2CCN(C(=O)C([C@@H](C)CC)n3cc(C(N)COC(=O)C(F)(F)F)nn3)CC2)nc(N2CCN(C(=O)[C@H](Cc3cc4ccccc4[nH]3)n3cc(C(N)CO)nn3)CC2)n1 (some centres not stated)	nt	i	nt	49*	69*	3	29
SMILES	ANO1 activ	TMEM16A inh	DNA FID counter	Apaf-1 inh	UBC13 inh	Casp3 counter	UBC13 confirm
Cc1ccccc1C(=O)Nc1c(C(=O)N(CCN(C)C)Cc2ccco2)oc2ccccc12	i	i	20	-7	9	nt	nt
O=C(CSc1ccccc1C(=O)NCCCN1CCCC1=O)NCc1ccco1	i	i	-7	-8	50*	0	4
COCCNC(=S)N=Nc1c(O)[nH]c2ccc([N+](=O)[O-])cc12	i	i	-1	-5	89*	1	96*
CC(=O)NC(c1ccco1)c1cc(Cl)c2ccccc2c1O (configuration not stated)	i	nt	nt	16	47*	-2	37
Cc1ccc(C)c(S(=O)(=O)c2c[nH]c(=S)[nH]c2=O)c1	i	i	-24	2	45*	0	?
COc1ccc([N+](=O)[O-])cc1NS(=O)(=O)c1cccc(C(=O)OC2CCOC2=O)c1 (configuration not stated)	i	nt	nt	-14	-7	nt	nt
CCCCCCCCCCCCN1[C@@H](CC(=O)OC)c2cc(F)ccc2S1(=O)=O	i	i	nt	17	-8	nt	nt
OC(c1cc(C(F)(F)F)nc2c(Cl)cc(Cl)cc12)C1CCCCN1 (configuration not stated)	i	i	17	8	7	nt	nt
O=C(NNC(=O)c1nn(-c2ccc(F)cc2)ccc1=O)Nc1cccc(Cl)c1	i	i	-5	-15	10	nt	nt
CCOC(=O)CSc1nnc(CCCCCN2C(=O)c3cccc4cccc(c34)C2=O)o1	i	i	-6	35	37	nt	nt
C=C(C)COc1ccc(-c2[nH]ncc2Oc2cccc(OC)c2)c(O)c1	i	i	-4	24	68*	-4	68*
Cc1ccc(NC(=O)C2CCN(c3ncnc4c3nc3n4CCCCC3)CC2)cc1Cl	i	i	-36	34	72*	0	94*
NC(=O)c1nsc(C(=O)N(c2cccc(F)c2)C(C(=O)NC2CCCC2)c2ccc(O)cc2)c1N (configuration not stated)	i	i	-17	10	48*	-1	51*
CC(C)C(=O)Nc1ccc(Br)cc1Cl	i	i	-2	12	-10	nt	nt
O=C(Nc1sc2c(c1C(=O)O)CCCC2)c1ccc(F)cc1	i	i	-13	-8	-5	nt	nt
COc1ccccc1NC(=O)CNc1ccc(F)c(Cl)c1	i	i	-1	1	4	nt	nt
CCc1ccc(-c2cc3c(=O)n(CC(=O)NCCCN4CCC(Cc5ccccc5)CC4)nc(C)n3n2)cc1	i	i	1	25	60*	1	86*
